In ChEMBL document CHEMBL1135434, “An algorithm-directed two-component library synthesized via solid-phase methodology yielding potent and orally bioavailable p38 MAP kinase inhibitors” (J Med Chem, 2002):

Tests used:
MAP kinase p38 = MAP kinase p38 (Mus musculus, UniProt P47811+O08911+Q9WUI1+Q9Z1B7); assay: Inhibition of murine Mitogen-activated protein kinase p38; assay type: protein assay
Method in brief: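 Mouse p38 enzyme, 40 ng/well, run for 1 h at room temperature. ATF-2 (50 µg/mL) coated on plates as substrate. Buffer: 25 mM Hepes pH 7.7, 25 mM MgCl2, 2 mM DTT, 1 mM sodium orthovanadate, 100 µM ATP. Phospho-ATF-2 detected with a rabbit phospho-specific antibody, then a europium-labelled anti-rabbit secondary, read by DELFIA fluorescence. Mean ± SEM, n = 3.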

Rattus norvegicus [1] = organism: Rattus norvegicus; assay: PK study was carried to determine AUC (area under curve) value in rat; assay type: ADME, organism-based; parameters: concentration or dose not given beside the values; conditions: in vivo
Method in brief: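 Three rats dosed at 1 mg/kg, either orally as a methylcellulose suspension or iv as a solution in N-methylpyrrolidone. Blood sampled at intervals over 24 h and assayed for compound. Results averaged, n = 3.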

[2] = PK study was carried to determine the relative absorption ranking in rat.; assay type: ADME, organism-based; conditions: plasma, read-out: Cp max
[3] = target: T1, Tumor necrosis factor (Mus musculus) (UniProt P06804); assay: Effective dose against LPS-stimulated Tumor necrosis factor, alpha release in mice dosed orally, 30 min prior to LPS challenge (0.1 mg/kg, ip); assay type: functional, organism-based
T1 sequence (whole entry): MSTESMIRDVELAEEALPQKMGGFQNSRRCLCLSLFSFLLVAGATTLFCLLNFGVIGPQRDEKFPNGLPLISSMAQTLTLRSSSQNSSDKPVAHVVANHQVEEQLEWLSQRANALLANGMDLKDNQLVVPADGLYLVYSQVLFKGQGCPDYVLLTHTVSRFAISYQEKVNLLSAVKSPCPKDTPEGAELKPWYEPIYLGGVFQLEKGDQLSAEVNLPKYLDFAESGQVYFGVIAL
Method in brief: (§1)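 Balb/c mice dosed orally 30 min before ip LPS (0.1 mg/kg). Serum TNFα measured 90 min after LPS. Means, n = 3.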

[4] = target: T1, Tumor necrosis factor (Mus musculus); assay: Effective dose against LPS-stimulated Tumor necrosis factor, alpha release in mice dosed orally, 30 min prior to LPS challenge (0.1 mg/kg, ip); value ranges from 3-10; assay type: functional, organism-based; method in brief: as §1
Rattus norvegicus [5] = assay: Effective dose for suppressing paw swelling in an in vivo SCW (streptococcal cell wall) induced arthritis model in Lewis rat; value ranges from 10-30; assay type: functional

| IC50 (MAP kinase p38) | AUC (Rattus norvegicus [1]) | Cmax [2] | Structure (SMILES) | ED50 [3] | ED50 [4] | ED50 (Rattus norvegicus [5]) |
| --- | --- | --- | --- | --- | --- | --- |
| 6 nM | 738 ng·h/mL | 270 ng/mL | CCCNC(=O)[C@]1(C)CO[C@@H](c2nc(-c3ccc(F)cc3)c(-c3ccnc(NCCCOC)n3)[nH]2)OC1 | 6 mg/kg | – | – |
| 12 nM | 412 ng·h/mL | 141 ng/mL | CC(C)NC(=O)[C@]1(C)CO[C@@H](c2nc(-c3ccc(F)cc3)c(-c3ccnc(NCC4CC4)n3)[nH]2)OC1 | 0.7 mg/kg | – | – |
| 62 nM | 169 ng·h/mL | 95 ng/mL | C=CCNc1nccc(-c2[nH]c([C@H]3OC[C@@](C)(C(=O)NCCOC)CO3)nc2-c2ccc(F)cc2)n1 | 0.2 mg/kg | – | – |
| 110 nM | 628 ng·h/mL | 277 ng/mL | CS(=O)(=O)O.C[C@]1(C(=O)N2CCOCC2)CO[C@H](c2nc(-c3ccc(F)cc3)c(-c3ccncc3)[nH]2)OC1 | – | – | – |
| 5 nM | 288 ng·h/mL | 91 ng/mL | C[C@]1(C(=O)NC2CC2)CO[C@H](c2nc(-c3ccc(F)cc3)c(-c3ccnc(NCC4CC4)n3)[nH]2)OC1 | 5 mg/kg | – | – |
| 4 nM | 529 ng·h/mL | 110 ng/mL | CN(C)C(=O)[C@]1(C)CO[C@@H](c2nc(-c3ccc(F)cc3)c(-c3ccnc(NCc4ccccn4)n3)[nH]2)OC1 | 8 mg/kg | – | – |
| 47 nM | 121 ng·h/mL | 62 ng/mL | COCCNc1nccc(-c2[nH]c([C@H]3OC[C@@](C)(C(=O)NCC4CC4)CO3)nc2-c2ccc(F)cc2)n1 | 3 mg/kg | – | – |
| 6 nM | 257 ng·h/mL | 39 ng/mL | CCCNC(=O)[C@]1(C)CO[C@@H](c2nc(-c3ccc(F)cc3)c(-c3ccnc(NCc4ccco4)n3)[nH]2)OC1 | – | – | – |
| – | – | – | C[C@]1(C(=O)N2CCOCC2)CO[C@H](c2nc(-c3ccc(F)cc3)c(-c3ccncc3)[nH]2)OC1 [listing 1 of 2 here] | – | 10 mg/kg | – |
| 4 nM | 541 ng·h/mL | 221 ng/mL | CN1CCN(C(=O)[C@]2(C)CO[C@@H](c3nc(-c4ccc(F)cc4)c(-c4ccnc(NCC5CC5)n4)[nH]3)OC2)CC1 | 10 mg/kg | – | 30 mg/kg |
| 127 nM | 138 ng·h/mL | 89 ng/mL | COCCCNc1nccc(-c2[nH]c([C@H]3OC[C@@](C)(C(=O)NCCOC)CO3)nc2-c2ccc(F)cc2)n1 | 5 mg/kg | – | – |
| 6 nM | 276 ng·h/mL | 29 ng/mL | CN(C)C(=O)[C@]1(C)CO[C@@H](c2nc(-c3ccc(F)cc3)c(-c3ccnc(NCC4CC4)n3)[nH]2)OC1 | 9 mg/kg | – | – |
| – | 247 ng·h/mL | 60 ng/mL | C[C@]1(C(=O)N2CCOCC2)CO[C@H](c2nc(-c3ccc(F)cc3)c(-c3ccncc3)[nH]2)OC1 [listing 2 of 2 here] | – | – | – |
